pEC50: −log10 of the molar value.
Key:
PBMC = assay: Antiinflammatory activity in human PBMC assessed as inhibition of PHA-induced IP-10 production after 24 hrs; format: functional, cell-based
How it was run: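 Thawed cryopreserved human PBMCs were preincubated 1 h at 37 °C, 5% CO2, then exposed to test compound for 1 h before LPS, anti-CD3 or PHA stimulation. Supernatants were collected at 6, 24 or 48 h according to each cytokine's peak, and cytokines quantified by Luminex multiplex bead assay. 10-point titration starting at 20 µM, in duplicate, with constant DMSO. Parallel Alamar Blue cytotoxicity check under 48 h PHA.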

Streptococcus pyogenes = assay: Antibacterial activity against constitutive-resistant to macrolide, licosamide and streptogramin Streptococcus pyogenes 166 GR-Micro by broth microdilution method; format: functional
How it was run: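 MICs by CLSI broth microdilution with double dilutions, except that Streptococcus medium used 5% horse serum in place of lysed blood. Bacteria were pre-grown on Columbia agar with 5% sheep blood (streptococci) or Mueller–Hinton agar (staphylococci).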

[1] = Cmax in Balb/c mouse lung at 2 mg/kg, administered intranasally; format: ADME, organism-based; design: dose 2 mg/kg, route nasal; settings: inhaled or intranasal
How it was run: (§1)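 Male Balb/c mice (21–25 g) dosed intranasally with freshly prepared formulation in 1% DMSO plus 0.125% CMC. Terminal bleeding and lung collection from 5 min to 72 h. K2EDTA blood taken as blood aliquots or spun for plasma. Lung homogenised 1:5 in water. Samples were protein-precipitated with acetonitrile/methanol (2:1) plus roxithromycin internal standard and quantified by LC–MS/MS. LLOQ 0.5 ng/mL (blood/plasma) and 2.5 ng/mL (lung).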

[2] = AUC (0 to infinity) in Balb/c mouse blood at 2 mg/kg, administered intranasally; format: ADME, organism-based; design: time infinity, dose 2 mg/kg, route nasal; settings: whole blood, inhaled or intranasal; how it was run: as §1

With `CC[C@H]1OC(=O)[C@H](C)[C@@H](O[C@H]2C[C@@](C)(OC)[C@@H](O)[C@H](C)O2)[C@H](C)[C@@H](O[C@@H]2O[C@H](C)C[C@H](N(C)C)[C@H]2O)[C@](C)(O)C[C@@H](C)CN(CCCNC(=O)[C@H]2[C@H](C)C[C@H]3[C@@H]4CCC5=CC(=O)C=C[C@]5(C)[C@@]4(F)[C@@H](O)C[C@@]32C)[C@H](C)[C@@H](O)[C@]1(C)O` the pEC50 (PBMC) was under 4.70, the MIC (Streptococcus pyogenes) was over 64 µg/mL and the Cmax [1] was 2410 ng/mL. It also gave an AUC(0-inf) [2] of 181 ng·h/mL.

Reference: ChEMBL document CHEMBL2311478, “Macrolactonolides: a novel class of anti-inflammatory compounds” (Bioorg Med Chem, 2013)
